High-throughput results: PubChem, several laboratories
This is a sample that favours compounds with a hit; in the whole collection about 2.9% have one here.
NS3 helicase inh – inhibitors of HCV NS3 helicase, primary screen, biochemical, Cy5 molecular beacon fluorescence. inhibition, % at 10.9 µM. NS3 helicase DNA unwinding. AID 1800, 2009. 290,000 tested, 0.56% active. Hepatitis C virus NS3 helicase;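 active = inhibition above the mean of all tested compounds plus 3 SD, set per campaign, cut at about 35% in these data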
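System: NS3 helicase fragment of HCV / Schedule: 1 h at 25 °C / Control set: DMSO alone as 0% and 110 µM thioflavine S as 100% / Reagent: Cy5/quencher beacon DNA duplex and ATP to start / Technique: Cy5 fluorescence / Replication: singlicate / Evaluation: % inhibition of end-to-start signal ratio versus controls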
ABHD5 PLIN5 PPI – ABHD5-PLIN5 interaction inhibitors, primary screen, cell lysate, split luciferase complementation, luminescence; AID 602281, 2012; Split G. princeps luciferase complementation, 4 h; 360,000 tested, 0.78% active; Perilipin-5 (Homo sapiens) + 1-acylglycerol-3-phosphate O-acyltransferase ABHD5 (Homo …; inhibition, % at 4 µM;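 active = inhibition above the mean inhibition across every tested compound plus 3 SD, cut at about 22% in these data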
A3G deaminase – APOBEC3G DNA deaminase inhibitors, primary screen, biochemical, fluorescence, single-stranded DNA substrate, uHTS; DNA dC->dU-editing enzyme APOBEC-3G (Homo sapiens), Q9HC16; recombinant A3G, ssDNA deamination FAM/TAMRA fluorescence; inhibition, % at 20 µM; 330,000 tested, 0.28% active;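 active = inhibition of at least 40% at 20 µM, with no more than 30% in the related APOBEC3A deaminase screen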
core dimer inh – inhibitors of HCV core protein dimerization, primary screen, biochemical, TR-FRET, high-throughput. 300,000 tested, 0.33% active. inhibition, % at 5 µM. TR-FRET GST/Flag-core106 dimerization, 1536-well;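 active = inhibition above the mean of all tested compounds plus 3 SD, set per screening campaign, cut at about 45% in these data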
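Assay system – GST-tagged and Flag-tagged HCV core protein residues 1-106 · Quantity – core106 proteins, GST 13.5 nM and Flag 17 nM · Benchmarks – unlabelled core106 and no-GST-core106 wells · Read-out basis – percent inhibition of core106 dimerization signal · Detection – time-resolved FRET, ex 340 nm, em 617 and 671 nm · Schedule – 4 h at 22.5 °C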
PRMT1 inh – PRMT1 methyltransferase inhibitors, primary screen, biochemical, fluorescence polarization; Protein arginine N-methyltransferase 1 (Homo sapiens), Q99873; recombinant PRMT1, activity-based probe fluorescence polarization; 370,000 tested, 1.3% active; inhibition, % at 2.79 µM;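 active = inhibition above about 21% made by adding two undisclosed values, limit read from the data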
Target sequence (Q99873 whole entry, looked up): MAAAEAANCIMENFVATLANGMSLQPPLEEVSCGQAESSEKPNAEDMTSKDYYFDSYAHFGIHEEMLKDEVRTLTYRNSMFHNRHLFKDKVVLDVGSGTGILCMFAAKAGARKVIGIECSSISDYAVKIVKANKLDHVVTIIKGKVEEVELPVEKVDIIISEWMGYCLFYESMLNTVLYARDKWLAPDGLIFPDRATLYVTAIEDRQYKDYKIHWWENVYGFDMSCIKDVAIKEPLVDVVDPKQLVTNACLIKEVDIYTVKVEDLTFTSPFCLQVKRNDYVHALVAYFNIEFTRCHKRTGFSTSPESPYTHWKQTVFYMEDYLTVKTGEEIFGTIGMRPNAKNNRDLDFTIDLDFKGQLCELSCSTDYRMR
A3A deaminase – APOBEC3A ssDNA deaminase inhibitors, primary screen, selectivity assay for APOBEC3G inhibitor project, biochemical, FAM/TAMRA oligo cleavage fluorescence; recombinant A3A, FAM/TAMRA ssDNA deamination fluorescence; inhibition, % at 20 µM; 330,000 tested, 0.41% active; AID 493011, 2011;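 active = at least 40% inhibition at 20 µM here, with at most 30% in a related deaminase screen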
Target sequence (P31941 whole entry, looked up): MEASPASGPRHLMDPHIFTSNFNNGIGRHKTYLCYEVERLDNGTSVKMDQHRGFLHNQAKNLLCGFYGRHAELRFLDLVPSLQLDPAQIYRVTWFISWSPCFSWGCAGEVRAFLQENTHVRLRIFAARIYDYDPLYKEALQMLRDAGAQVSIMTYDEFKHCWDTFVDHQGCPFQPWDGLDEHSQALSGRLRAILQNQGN
ABHD5 PLIN5 conf – ABHD5-PLIN5 interaction inhibitors, confirmation, biochemical, luminescence | shares compounds with ABHD5 PLIN5 PPI | 2,200 tested, 67% active | AID 651612, 2012 | inhibition, % at 4 µM; in the data active = inhibition above about 23%
HNF4 counter – HNF4 dimerization inhibitors, counter-screen for ABHD5-PLIN5 interaction inhibitor project, biochemical, split-luciferase complementation, luminescence. shares compounds with ABHD5 PLIN5 PPI. inhibition, % at 4 µM. 2,200 tested, 77% active. AID 651674, 2012;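 active = mean inhibition across replicate wells exceeding the computed hit threshold, cut at about 13% in these data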;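 note: light from luciferase halves that rejoin when HNF4 fusion proteins dimerize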
A number is an active result; . = inactive; / = no result given; ! = repeats disagree.

SMILES	NS3 helicase inh	ABHD5 PLIN5 PPI	A3G deaminase	core dimer inh	PRMT1 inh	A3A deaminase	ABHD5 PLIN5 conf	HNF4 counter
O=C(CN1CCC2(CC1)OCCO2)c1ccc2cc[nH]c2c1	.	102	.	.	.	.	.	.
OC(c1ccccc1)(c1ccccc1)C1CCN(CCCOc2ccc(C(F)(F)F)cc2)CC1	/	/	/	/	.	/	/	/
CC(=O)Nc1ccc(C(=O)OCC(=O)c2cccc([N+](=O)[O-])c2)cc1	.	.	.	.	.	.	/	/
CC(C)(C)OC(=O)N1CCC[C@@H]1C(=O)N1CCC[C@@H]1C(=O)NCc1ccccc1	/	/	/	/	.	/	/	/
O=C(/C(=C/c1ccc(Cl)cc1)c1nc2ccccc2[nH]1)c1ccccc1	.	27.9	.	.	.	.	100.1	93.8
COC(=O)C1=C(C)N(Cc2ccco2)C(=O)/C1=C\c1ccc([N+](=O)[O-])cc1	.	70	.	.	24	.	98	95
CCC(C(=O)NCC1CCCO1)N(C(=O)c1snc(C(N)=O)c1N)c1ccc(Cl)cc1 (centres undefined)	.	.	.	.	.	.	/	/
N#CC(C#N)=Cc1ccc(-c2ccc(S(=O)(=O)N=C(N)N)cc2)o1	.	28	.	.	.	.	41	35
CCOC(=O)c1c(-c2ccccc2)oc2ccc(OCC(=O)NNC(=O)CCCC(=O)O)cc12	.	.	.	/	.	.	/	/
COc1ccc(/C=C2\CC/C(=C\c3ccc(OC)c(OC)c3)C2=O)cc1OC	.	31	.	.	.	.	58	44
COc1cc(/C=C/[N+](=O)[O-])ccc1OC(=O)c1cc2ccccc2oc1=O	.	28	.	70	.	.	78	97
COc1ccc(C(=O)CSc2nc(=O)n3ccc(C)cc3n2)cc1	/	.	/	/	.	/	/	/
CCN(CC)CCNC(=O)c1ccc(NC(=O)c2cn(-c3ccccc3)nc2-c2cccs2)cc1	.	35	.	.	.	.	.	.
COC(=O)c1ccc2nc(-c3ccco3)c(Cc3ccccc3)n2c1	/	67.4	/	/	23.8	/	56.8	83.1
O=S1(=O)c2ccc(Br)cc2OC[C@@H](Cc2ccccc2)N1Cc1cn(CCC2OCCCO2)nn1	/	/	/	/	.	/	/	/
COc1ccc(NC(=O)CN(C)Cc2cccs2)cc1Cl	.	.	.	.	.	.	/	/
CCOc1ccc2c(c1)C(C)=CC(C)(C)N2	/	.	.	/	.	.	/	/
O=C(C[n+]1cccc(CNC(=O)c2ccc(OC(F)F)cc2)c1)Nc1cccc(C(F)(F)F)c1	.	32	.	.	.	.	24	.
CCCS(=O)(=O)N1CCc2ccc(NC(=O)C3CCCO3)cc2C1 (centres undefined)	.	.	.	.	.	.	/	/
Cc1c(CN2CCC(CO)(Cc3cccc(C(F)(F)F)c3)CC2)c2ccccc2n1C	.	28	.	.	.	.	.	.
COCCCN1CN(S(=O)(=O)c2ccc(C)cc2C)c2nc3ccccc3nc21	.	28	.	.	.	.	.	15
COC(=O)/C=C/c1ccc2c(c1)OCO2	.	.	.	.	.	.	/	/
O=C(NCSc1ccnc(SCNC(=O)c2ccccc2)n1)c1ccccc1	.	.	.	.	.	.	/	/
CCOC(CN=c1nc(N(C)C)ss1)OCC	/	81	/	/	.	/	78	101
COC(=O)N/N=C/c1cc(C)n(-c2ccc(Br)cc2)c1C	.	.	.	.	.	.	/	/
SMILES	NS3 helicase inh	ABHD5 PLIN5 PPI	A3G deaminase	core dimer inh	PRMT1 inh	A3A deaminase	ABHD5 PLIN5 conf	HNF4 counter
Cc1ccc(/C=C/C(=O)N2CC(=O)Nc3ccccc32)o1	.	25	.	.	.	.	.	30
CC(=O)C[C@H]1c2cc(C(F)(F)F)ccc2S(=O)(=O)N1c1ccc(N(C)C)cc1	/	.	.	.	.	.	/	/
CSc1ncc(Cl)c(C(=O)Nc2cccc(C)c2)n1	.	.	.	.	.	.	/	/
Cc1ccccc1-n1c(-c2ccncc2)n[nH]c1=S	/	.	.	.	.	.	/	/
CC1CC(C)(C)Nc2ccc(OC(=O)c3ccco3)cc21 (centres undefined)	.	28.1	.	.	.	.	70.9	61.1
O=C(Nc1nc([C@@H]2O[C@H](CO)[C@@H](O)[C@H](O)[C@H]2O)cs1)NC(c1ccccc1)c1ccccc1	/	.	/	/	.	/	/	/
COc1ccc(-c2nc(CN3CCN(c4cc(C)nc(C)c4)CC3)c(C)o2)c2ccccc12	.	25	.	.	.	.	.	.
CCc1ccccc1NC(=O)CN(C)Cc1c(O)ccc2ccccc12	.	24	.	.	23	.	46	88
N=c1n(Cc2ccccc2)c2ccccc2n1CC(O)c1ccco1 (centres undefined)	.	23	.	.	.	.	.	15
N#Cc1c(Nc2ccccc2Cl)s[nH]c1=O	.	25	.	.	23	.	44	103
CC1CCN(S(=O)(=O)c2ccc(NC(=O)Cc3ccccc3)cc2)CC1	.	33	.	.	.	.	50	.
COc1ccc(-n2cc(CNC3CCN(C)CC3)c(-c3cccc(F)c3)n2)cc1	.	32	.	.	.	.	.	.
CC(=O)N1CCN(S(=O)(=O)c2cccc(C(=O)NNC(=O)c3ccc(Br)cc3)c2)CC1	/	.	/	/	.	/	/	/
C/C(=N\NC(=O)Cc1ccc(Cl)cc1)c1ccccc1O	.	.	.	.	.	.	/	/
N#CC1=C(N)Oc2c(oc(CO)cc2=O)C1c1ccsc1 (centres undefined)	.	.	.	.	.	.	/	/
COc1ccc(-n2cc(CN[C@H]3CCCCNC3=O)c(-c3cccc(F)c3)n2)cc1	.	.	.	.	.	.	/	/
COc1cc(OC)c(C#N)c(S(=O)(=O)Cc2ccccc2)c1	.	.	.	.	.	.	/	/
COc1ccc(NC(=O)CN(C)C(=O)c2cc3c(s2)CCCCC3)cc1	.	.	.	.	.	.	/	/
C=C1C(=O)[C@]23C[C@H]1CC[C@H]2[C@]1(C)[C@@H](O)CC[C@@](C)(C(=O)O)[C@H]1C[C@@H]3O	/	30.7	/	/	.	/	32.6	88.7
O=C(C=Cc1ccccn1)c1ccccc1O	/	66.7	/	/	.	/	98.6	88.8
CCN(C[C@H]1N[C@@](Cc2ccccc2)(C(=O)OC)[C@H]2C(=O)N(Cc3ccccc3)C(=O)[C@@H]12)C(=O)Nc1ccc(C(F)(F)F)cc1	/	.	.	/	.	.	/	/
O=c1[nH]c(/C=C/c2cccnc2)c([N+](=O)[O-])c(=O)[nH]1	.	39.6	.	.	.	.	55.5	41.2
